In ChEMBL document CHEMBL1156130, “(1-(4-(Naphthalen-2-yl)pyrimidin-2-yl)piperidin-4-yl)methanamine: a wingless beta-catenin agonist that increases bone formation rate” (J Med Chem, 2009):
Values after ≈ are worked out from the molar mass of the structure shown. Active and inactive are the calls of the source. The calls are words filed in the database; no cut-off is given here.

Assays:
[1] = Solubility at pH 7.4; assay type: physicochemical; settings: buffer
[2] = molecular target: Glycogen synthase kinase-3 beta (Homo sapiens, UniProt P49841); assay: Inhibition of GSK3-beta
[3] = Volume of distribution at steady state in ovariectomized rat at 2 mg/kg, iv; assay type: ADME, organism-based; design: dose 2 mg/kg, route intravenous; settings: female, in vivo, read-out: Vdss
Summary of the method: (§1)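 Ovariectomized rats received a single intravenous dose of 2.0 mg/kg in DMSO vehicle. Plasma drug concentration-time curves gave the PK parameters.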

Mus musculus [4] = organism: Mus musculus; assay: Increase in trabecular bone formation rate in Dkk1 knockout mouse measured after 7 days; assay type: functional, organism-based; settings: Trabecula
[5] = Half life in ovariectomized rat plasma at 2 mg/kg, iv; assay type: ADME, organism-based; design: dose 2 mg/kg, route intravenous; settings: female; summary of the method: as §1
Rattus norvegicus [6] = assay: Increase in trabecular bone formation rate in once daily po dosed ovariectomized rat measured after 28 days; assay type: functional, organism-based; settings: Trabecula
Summary of the method: (§2)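 Ovariectomized rats dosed orally once daily for 28 days at four dose levels; vehicle 0.5% methylcellulose/2% Tween-80. Trabecular bone formation rate in the tibia determined at end of in-life phase. Positive control hPTH given sc.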

[7] = AUC (0 to infinity) in ovariectomized rat at 10 mg/kg, po; assay type: ADME, organism-based; design: time infinity, dose 10 mg/kg, route oral; settings: female, plasma
Summary of the method: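 Single oral dose in ovariectomized rats, vehicle 2% MC/0.5% Tween-80. Plasma drug concentration followed over time; AUC0-∞ taken from the plasma concentration-time curve.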

[8] = AUC (0 to infinity) in ovariectomized rat at 2 mg/kg, iv; assay type: ADME, organism-based; design: time infinity, dose 2 mg/kg, route intravenous; settings: female, plasma
Summary of the method: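 Single intravenous dose in ovariectomized rats, vehicle DMSO. Plasma drug concentration followed over time; AUC0-∞ taken from the plasma concentration-time curve.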

Rattus norvegicus [9] = assay: Increase in trabecular bone formation rate in ovariectomized rat measured at 0.3 mg/kg, po once daily after 28 days; assay type: functional, organism-based; design: dose 0.3 mg/kg; settings: Trabecula; summary of the method: as §2
Mus musculus [10] = organism: Mus musculus; assay: Increase in trabecular bone formation rate in wild type mouse measured after 7 days; assay type: functional, organism-based; settings: Trabecula
[11] = Half life in ovariectomized rat plasma at 10 mg/kg, po; assay type: ADME, organism-based; design: dose 10 mg/kg, route oral; settings: female
Summary of the method: (§3)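 Single oral dose given to ovariectomized rats at 10 mg/kg in 2% MC/0.5% T80 vehicle. Plasma drug concentration was followed over time, and PK parameters were derived from the concentration-time curve.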

[12] = Tmax in ovariectomized rat at 10 mg/kg, po; assay type: ADME, organism-based; design: dose 10 mg/kg, route oral; settings: female, in vivo; summary of the method: as §3
[13] = Cmax in ovariectomized rat at 10 mg/kg, po; assay type: ADME, organism-based; design: dose 10 mg/kg, route oral; settings: female, in vivo; summary of the method: as §3
[14] = Plasma clearance in ovariectomized rat at 2 mg/kg, iv; assay type: ADME, organism-based; design: dose 2 mg/kg, route intravenous; settings: female; summary of the method: as §1
[15] = Oral bioavailability in ovariectomized rat at 10 mg/kg; assay type: ADME, organism-based; settings: female, in vivo; summary of the method: as §3
[16] = Metabolic stability in rat liver microsomes assessed as half life at 1 uM; assay type: ADME, Microsome
[17] = Membrane permeability by PAMPA; assay type: ADME; settings: read-out: permeability

Chain of Glycogen synthase kinase-3 beta (P49841 whole entry): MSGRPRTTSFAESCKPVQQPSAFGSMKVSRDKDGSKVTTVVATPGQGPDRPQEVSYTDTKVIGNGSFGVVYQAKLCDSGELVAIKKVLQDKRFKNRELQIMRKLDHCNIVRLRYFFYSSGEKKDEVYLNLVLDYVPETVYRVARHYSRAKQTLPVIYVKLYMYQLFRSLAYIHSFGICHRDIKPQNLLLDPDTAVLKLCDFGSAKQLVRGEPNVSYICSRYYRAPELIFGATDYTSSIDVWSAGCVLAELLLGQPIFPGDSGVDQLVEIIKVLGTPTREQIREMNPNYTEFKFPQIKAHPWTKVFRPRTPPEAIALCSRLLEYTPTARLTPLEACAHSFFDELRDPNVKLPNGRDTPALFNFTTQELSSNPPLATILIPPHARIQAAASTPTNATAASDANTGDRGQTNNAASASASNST

Structure (SMILES): Cc1ccc(-c2ccnc(N(C)c3ccc(S(N)(=O)=O)cc3)n2)s1
- solubility [1]: 0.015 mg/mL (≈ 41.6 µM)
- IC50 [2]: 65 µM

Structure (SMILES): NS(=O)(=O)c1ccc(Nc2nccc(-c3ccc4ccccc4c3)n2)cc1
- solubility [1]: < 0.0001 mg/mL
- IC50 [2]: 0.31 µM

Structure (SMILES): NCC1CCN(c2nccc(-c3ccc4ccccc4c3)n2)CC1
- Vd [3]: 22 L/kg
- Activity (Mus musculus [4]): inactive
- half-life [5]: 8.2 h
- Activity (Rattus norvegicus [6]): Dose-dependent effect
- AUC(0-inf) [7]: 3.99 µg·h/mL
- solubility [1]: 0.065 mg/mL (≈ 204 µM)
- AUC(0-inf) [8]: 1.03 µg·h/mL
- Activity (Rattus norvegicus [9]): Active
- Activity (Mus musculus [10]): Active
- half-life [11]: 5.6 h
- IC50 [2]: > 100 µM
- Tmax [12]: 4.7 h
- Cmax [13]: 0.277 µg/mL
- clearance [14]: 1.92 L/h/kg
- bioavailability [15]: 78%
- half-life at 1 µM [16]: > 0.5 h
- Papp [17]: 59 nm/s

Structure (SMILES): Cc1ccc(-c2ccnc(Nc3ccc(S(N)(=O)=O)cc3)n2)s1
- solubility [1]: 0.008 mg/mL (≈ 23.1 µM)
- IC50 [2]: 0.2 µM

Structure (SMILES): NC1CCN(c2nccc(-c3ccc4ccccc4c3)n2)CC1
- solubility [1]: > 0.1 mg/mL
- IC50 [2]: > 50 µM

Structure (SMILES): CC(=O)NCC1CCN(c2nccc(-c3ccc4ccccc4c3)n2)CC1
- solubility [1]: 0.001 mg/mL (≈ 2.77 µM)
- IC50 [2]: > 10 µM
